Source: ChEMBL document CHEMBL1649579, “A novel tryptophanyl-tRNA synthetase gene confers high-level resistance to indolmycin” (2009)
Values after ≈ are worked out from the molar mass of the structure shown.

Key:
Format in all cases: functional
[1] = test system: Streptomyces coelicolor; experiment: Antimicrobial activity against wild-type Streptomyces coelicolor after 48 hrs
Procedure, shortened: (§1)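 Indolmycin MIC on Difco nutrient agar containing the indicated indolmycin concentrations. Spores are grown at 30C for 48 h. MIC is the lowest indolmycin concentration that prevents growth after 2 days.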

[2] = test system: Streptomyces coelicolor; experiment: Antimicrobial activity against trpRS1 deficient Streptomyces coelicolor B725 after 48 hrs; settings: B725, 48 h; procedure, shortened: as §1
[3] = test system: Streptomyces coelicolor; experiment: Antimicrobial activity against Streptomyces coelicolor B725 harboring trpRS1 ORF after 48 hrs; settings: B725, 48 h
Procedure, shortened: (§2)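 Agar MIC in S. coelicolor trpRS1-null strain B725. Each ORF is cloned into pIJ10257 under the constitutive ermE* promoter for equalized expression. Growth is on Difco nutrient agar with indolmycin at the indicated concentrations, 30C, 48 h. MIC is the concentration that inhibits growth.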

[4] = test system: Streptomyces avermitilis; experiment: Antimicrobial activity against Streptomyces avermitilis harboring trpRS1 homolog after 48 hrs; procedure, shortened: as §1
[5] = test system: Streptomyces griseus; experiment: Antimicrobial activity against Streptomyces griseus after 48 hrs; procedure, shortened: as §1
[6] = test system: Streptomyces coelicolor; experiment: Antimicrobial activity against Streptomyces coelicolor B725 harboring trpRS2 ORF after 48 hrs; settings: B725, 48 h; procedure, shortened: as §2
[7] = test system: Streptomyces coelicolor; experiment: Antimicrobial activity against Streptomyces coelicolor B725 harboring trpRS2 L9F mutant ORF after 48 hrs; settings: B725, 48 h; procedure, shortened: as §2
[8] = test system: Streptomyces coelicolor; experiment: Antimicrobial activity against Streptomyces coelicolor B725 harboring trpRS2 H48Q mutant ORF after 48 hrs; settings: B725, 48 h; procedure, shortened: as §2
[9] = test system: Streptomyces coelicolor; experiment: Antimicrobial activity against Streptomyces coelicolor B725 harboring trpRS2 H48N mutant ORF after 48 hrs; settings: B725, 48 h; procedure, shortened: as §2
[10] = test system: Streptomyces coelicolor; experiment: Antimicrobial activity against Streptomyces coelicolor B725 harboring trpRS2 Q13K mutant ORF after 48 hrs; settings: B725, 48 h; procedure, shortened: as §2
[11] = test system: Streptomyces coelicolor; experiment: Antimicrobial activity against Streptomyces coelicolor B725 harboring trpRS2 L9F/Q13K mutant ORF after 48 hrs; settings: B725, 48 h; procedure, shortened: as §2
[12] = test system: Streptomyces coelicolor; experiment: Antimicrobial activity against Streptomyces coelicolor B725 harboring trpRS2 L9F/H48Q mutant ORF after 48 hrs; settings: B725, 48 h; procedure, shortened: as §2
[13] = test system: Streptomyces coelicolor; experiment: Antimicrobial activity against Streptomyces coelicolor B725 harboring trpRS2 locus after 48 hrs; settings: B725, 48 h
Procedure, shortened: (§3)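 Agar MIC in trpRS1-null S. coelicolor B725 carrying the trpRS2 locus (93 nt upstream to 96 nt downstream of the ORF, with or without point mutations) […]. Plates are Difco nutrient agar with indicated indolmycin levels, read for growth after 48 h at 30C.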

[14] = test system: Streptomyces coelicolor; experiment: Antimicrobial activity against Streptomyces coelicolor B725 harboring trpRS2 C(-17)A locus after 48 hrs; settings: B725, 48 h; procedure, shortened: as §3
[15] = test system: Streptomyces coelicolor; experiment: Antimicrobial activity against Streptomyces coelicolor B725 harboring trpRS2 C(-17)A/L9F locus after 48 hrs; settings: B725, 48 h; procedure, shortened: as §3
[16] = test system: Streptomyces coelicolor; experiment: Antimicrobial activity against Streptomyces coelicolor B725 harboring trpRS2 C(-17)A/H48Q locus after 48 hrs; settings: B725, 48 h; procedure, shortened: as §3
[17] = test system: Streptomyces coelicolor; experiment: Antimicrobial activity against Streptomyces coelicolor B725 harboring trpRS2 G(-13)T locus after 48 hrs; settings: B725, 48 h; procedure, shortened: as §3
[18] = test system: Streptomyces coelicolor; experiment: Antimicrobial activity against Streptomyces coelicolor B725 harboring trpRS2 G(-13)T/L9F locus after 48 hrs; settings: B725, 48 h; procedure, shortened: as §3
[19] = test system: Streptomyces coelicolor; experiment: Antimicrobial activity against Streptomyces coelicolor B725 harboring trpRS2 G(-13)T/H48Q locus after 48 hrs; settings: B725, 48 h; procedure, shortened: as §3
[20] = test system: Streptomyces coelicolor; experiment: Ratio of MIC for Streptomyces coelicolor B725 harboring trpRS2 ORF to MIC for Streptomyces coelicolor B725
Procedure, shortened: (§4)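 Fold increase is the indolmycin MIC of each construct-bearing B725 strain (ermE* promoter) divided by the MIC of the parent trpRS1-null B725. Both MICs come from Difco nutrient agar plates containing indolmycin, read for growth after 2 days at 30C.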

[21] = test system: Streptomyces coelicolor; experiment: Ratio of MIC for Streptomyces coelicolor B725 harboring trpRS2 L9F mutant ORF to MIC for Streptomyces coelicolor B725; procedure, shortened: as §4
[22] = test system: Streptomyces coelicolor; experiment: Ratio of MIC for Streptomyces coelicolor B725 harboring trpRS2 H48Q mutant ORF to MIC for Streptomyces coelicolor B725; procedure, shortened: as §4
[23] = test system: Streptomyces coelicolor; experiment: Ratio of MIC for Streptomyces coelicolor B725 harboring trpRS2 H48N mutant ORF to MIC for Streptomyces coelicolor B725; procedure, shortened: as §4
[24] = test system: Streptomyces coelicolor; experiment: Ratio of MIC for Streptomyces coelicolor B725 harboring trpRS2 Q13K mutant ORF to MIC for Streptomyces coelicolor B725; procedure, shortened: as §4
[25] = test system: Streptomyces coelicolor; experiment: Ratio of MIC for Streptomyces coelicolor B725 harboring trpRS2 L9F/Q13K mutant ORF to MIC for Streptomyces coelicolor B725; procedure, shortened: as §4
[26] = test system: Streptomyces coelicolor; experiment: Ratio of MIC for Streptomyces coelicolor B725 harboring trpRS2 L9F/H48Q mutant ORF to MIC for Streptomyces coelicolor B725; procedure, shortened: as §4
[27] = test system: Streptomyces coelicolor; experiment: Ratio of MIC for Streptomyces coelicolor B725 harboring trpRS2 locus to MIC for Streptomyces coelicolor B725; procedure, shortened: as §4
[28] = test system: Streptomyces coelicolor; experiment: Ratio of MIC for Streptomyces coelicolor B725 harboring trpRS2 C(-17)A locus to MIC for Streptomyces coelicolor B725; procedure, shortened: as §4
[29] = test system: Streptomyces coelicolor; experiment: Ratio of MIC for Streptomyces coelicolor B725 harboring trpRS2 C(-17)A/L9F locus to MIC for Streptomyces coelicolor B725; procedure, shortened: as §4
[30] = test system: Streptomyces coelicolor; experiment: Ratio of MIC for Streptomyces coelicolor B725 harboring trpRS2 C(-17)A/H48Q locus to MIC for Streptomyces coelicolor B725; procedure, shortened: as §4
[31] = test system: Streptomyces coelicolor; experiment: Ratio of MIC for Streptomyces coelicolor B725 harboring trpRS2 G(-13)T locus to MIC for Streptomyces coelicolor B725; procedure, shortened: as §4
[32] = test system: Streptomyces coelicolor; experiment: Ratio of MIC for Streptomyces coelicolor B725 harboring trpRS2 G(-13)T/L9F locus to MIC for Streptomyces coelicolor B725; procedure, shortened: as §4
[33] = test system: Streptomyces coelicolor; experiment: Ratio of MIC for Streptomyces coelicolor B725 harboring trpRS2 G(-13)T/H48Q locus to MIC for Streptomyces coelicolor B725; procedure, shortened: as §4
[34] = test system: Streptomyces coelicolor; experiment: Ratio of MIC for Streptomyces coelicolor B725 overexpressing tryptophanyl-tRNA synthetase gene to MIC for Streptomyces coelicolor B725; procedure, shortened: as §4

With `CNC1=NC(=O)[C@H]([C@H](C)c2c[nH]c3ccccc23)O1` [INDOMYCIN] as the compound, how does the MIC [1] read?
Its MIC is > 150 µg/mL.

And the MIC [2]?
Its MIC is 0.25 µg/mL (≈ 0.972 µM).

What about the MIC [3] of the same compound?
The MIC was 10 µg/mL (≈ 38.9 µM).

And the MIC [4]?
Its MIC is 5 µg/mL (≈ 19.4 µM).

And the MIC [5]?
Its MIC is 15 µg/mL (≈ 58.3 µM).

What about the MIC [6] of the same compound?
Its MIC is 0.25 µg/mL (≈ 0.972 µM).

And the MIC [7]?
The MIC was 5 µg/mL (≈ 19.4 µM).

And the MIC [8]?
Its MIC is > 75 µg/mL.

What about the MIC [9] of the same compound?
The MIC was > 75 µg/mL.

And the MIC [10]?
The MIC was 3 µg/mL (≈ 11.7 µM).

What about the MIC [11] of the same compound?
Its MIC is 8 µg/mL (≈ 31.1 µM).

And the MIC [12]?
Its MIC is > 75 µg/mL.

What about the MIC [13] of the same compound?
Its MIC is 0.25 µg/mL (≈ 0.972 µM).

What about the MIC [14] of the same compound?
The MIC was 2 µg/mL (≈ 7.77 µM).

And the MIC [15]?
Its MIC is 5 µg/mL (≈ 19.4 µM).

What about the MIC [16] of the same compound?
The MIC was > 75 µg/mL.

What about the MIC [17] of the same compound?
Its MIC is 5 µg/mL (≈ 19.4 µM).

What about the MIC [18] of the same compound?
The MIC was 12 µg/mL (≈ 46.6 µM).

And the MIC [19]?
The MIC was > 75 µg/mL.

What about the “fold change (FC)” value [20] of the same compound?
The value was 1.

What about the “fold change (FC)” value [21] of the same compound?
The value was 20.

What about the “fold change (FC)” value [22] of the same compound?
The value was >300.

What about the “fold change (FC)” value [23] of the same compound?
The value was >300.

And the “fold change (FC)” value [24]?
The value was 12.

And the “fold change (FC)” value [25]?
The value was 32.

And the “fold change (FC)” value [26]?
The value was >300.

And the “fold change (FC)” value [27]?
The value was 1.

And the “fold change (FC)” value [28]?
The value was 8.

And the “fold change (FC)” value [29]?
The value was 20.

What about the “fold change (FC)” value [30] of the same compound?
Its value is >300.

What about the “fold change (FC)” value [31] of the same compound?
The value was 20.

And the “fold change (FC)” value [32]?
Its value is 48.

What about the “fold change (FC)” value [33] of the same compound?
Its value is >300.

And the “fold change (FC)” value [34]?
Its value is 60.
